Laboratory results as given in ChEMBL document CHEMBL4715736, “Identification of anticancer agents based on the thieno[2,3-b]pyridine and 1H-pyrazole molecular scaffolds” (2016).

Columns and labels:
Assay type in all cases: functional
[1] = test system: BT-549; assay: Growth inhibition of human BT-549 cells assessed as cell growth at 1 uM incubated for 48 hrs by sulforhodamine B assay relative to control; conditions: read-out: Activity
[2] = test system: SK-MEL-28; assay: Growth inhibition of human SK-MEL-28 cells assessed as cell growth at 100 uM incubated for 48 hrs by sulforhodamine B assay relative to control; conditions: read-out: Activity
[3] = test system: K562; assay: Growth inhibition of human K562 cells assessed as cell growth at 0.1 uM incubated for 48 hrs by sulforhodamine B assay relative to control; conditions: read-out: Activity
[4] = test system: ACHN; assay: Growth inhibition of human ACHN cells incubated for 48 hrs by sulforhodamine B assay; conditions: for CC50: read-out: LC50 (the source's name)
Summary of the method: (§1)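 NCI Developmental Therapeutics Program NCI60 panel. Compounds that were active in the 10 µM one-dose screen went on to dose–response testing. Growth at each concentration is expressed relative to untreated control (100%). GI50 (concentration giving 50% of maximal inhibition of proliferation) and TGI (concentration giving total growth inhibition) were derived from the curves.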

[5] = test system: Malme-3M; assay: Growth inhibition of human Malme-3M cells assessed as cell growth at 1 uM incubated for 48 hrs by sulforhodamine B assay relative to control; conditions: read-out: Activity
[6] = test system: RXF 393; assay: Growth inhibition of human RXF 393 cells incubated for 48 hrs by sulforhodamine B assay; conditions: for CC50: read-out: LC50 (the source's name)
Summary of the method: (§2)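 NCI DTP 60-line human tumour panel. Dose-response curves were run only for ligands active in the initial 10 µM screen. GI50 (concentration giving 50% of maximal inhibition of proliferation) and TGI (concentration giving total growth inhibition) were derived from these curves.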

[7] = test system: MOLT-4; assay: Growth inhibition of human MOLT-4 cells assessed as cell growth at 0.1 uM incubated for 48 hrs by sulforhodamine B assay relative to control; conditions: read-out: Activity
[8] = test system: SF-539; assay: Growth inhibition of human SF-539 cells assessed as cell growth at 0.1 uM incubated for 48 hrs by sulforhodamine B assay relative to control; conditions: read-out: Activity
[9] = test system: RPMI-8226; assay: Growth inhibition of human RPMI-8226 cells incubated for 48 hrs by sulforhodamine B assay; summary of the method: as §2
[10] = test system: OVCAR-4; assay: Growth inhibition of human OVCAR-4 cells incubated for 48 hrs by sulforhodamine B assay; conditions: for CC50: read-out: LC50 (the source's name); summary of the method: as §2
[11] = test system: HOP-92; assay: Growth inhibition of human HOP-92 cells assessed as cell growth at 1 uM incubated for 48 hrs by sulforhodamine B assay relative to control; conditions: read-out: Activity
[12] = test system: CAKI-1; assay: Growth inhibition of human CAKI-1 cells assessed as cell growth at 0.01 uM incubated for 48 hrs by sulforhodamine B assay relative to control; conditions: read-out: Activity; summary of the method: as §1
[13] = test system: NCI/ADR-RES; assay: Growth inhibition of human NCI/ADR-RES cells assessed as cell growth at 100 uM incubated for 48 hrs by sulforhodamine B assay relative to control; conditions: read-out: Activity
[14] = test system: BT-549; assay: Growth inhibition of human BT-549 cells assessed as cell growth at 0.01 uM incubated for 48 hrs by sulforhodamine B assay relative to control; conditions: read-out: Activity
[15] = test system: SK-MEL-2; assay: Growth inhibition of human SK-MEL-2 cells assessed as cell growth at 100 uM incubated for 48 hrs by sulforhodamine B assay relative to control; conditions: read-out: Activity
[16] = test system: RPMI-8226; assay: Growth inhibition of human RPMI-8226 cells assessed as cell growth at 100 uM incubated for 48 hrs by sulforhodamine B assay relative to control; conditions: read-out: Activity
[17] = test system: UACC-257; assay: Growth inhibition of human UACC-257 cells assessed as cell growth at 0.01 uM incubated for 48 hrs by sulforhodamine B assay relative to control; conditions: read-out: Activity
[18] = test system: SNB-75; assay: Growth inhibition of human SNB-75 cells assessed as cell growth at 0.1 uM incubated for 48 hrs by sulforhodamine B assay relative to control; conditions: read-out: Activity
[19] = test system: Hs-578T; assay: Growth inhibition of human Hs-578T cells assessed as cell growth at 100 uM incubated for 48 hrs by sulforhodamine B assay relative to control; conditions: read-out: Activity
[20] = test system: SNB-19; assay: Growth inhibition of human SNB-19 cells assessed as cell growth at 0.1 uM incubated for 48 hrs by sulforhodamine B assay relative to control; conditions: read-out: Activity
[21] = test system: NCI/ADR-RES; assay: Growth inhibition of human NCI/ADR-RES cells assessed as cell growth at 0.1 uM incubated for 48 hrs by sulforhodamine B assay relative to control; conditions: read-out: Activity
[22] = test system: NCI-H322M; assay: Growth inhibition of human NCI-H322M cells assessed as cell growth at 0.1 uM incubated for 48 hrs by sulforhodamine B assay relative to control; conditions: read-out: Activity
[23] = test system: LOX IMVI; assay: Growth inhibition of human LOX IMVI cells assessed as cell growth at 0.1 uM incubated for 48 hrs by sulforhodamine B assay relative to control; conditions: read-out: Activity
[24] = test system: RXF 393; assay: Growth inhibition of human RXF 393 cells assessed as cell growth at 0.01 uM incubated for 48 hrs by sulforhodamine B assay relative to control; conditions: read-out: Activity
[25] = test system: SK-MEL-5; assay: Growth inhibition of human SK-MEL-5 cells assessed as cell growth at 100 uM incubated for 48 hrs by sulforhodamine B assay relative to control; conditions: read-out: Activity
[26] = test system: MDA-MB-435; assay: Growth inhibition of human MDA-MB-435 cells assessed as cell growth at 0.01 uM incubated for 48 hrs by sulforhodamine B assay relative to control; conditions: read-out: Activity
[27] = test system: NCI-H460; assay: Growth inhibition of human NCI-H460 cells assessed as cell growth at 0.1 uM incubated for 48 hrs by sulforhodamine B assay relative to control; conditions: read-out: Activity
[28] = test system: DU-145; assay: Growth inhibition of human DU-145 cells assessed as cell growth at 0.1 uM incubated for 48 hrs by sulforhodamine B assay relative to control; conditions: read-out: Activity; summary of the method: as §1
[29] = test system: HOP-62; assay: Growth inhibition of human HOP-62 cells assessed as cell growth at 0.1 uM incubated for 48 hrs by sulforhodamine B assay relative to control; conditions: read-out: Activity
[30] = test system: 786-0; assay: Growth inhibition of human 786-0 cells assessed as cell growth at 0.1 uM incubated for 48 hrs by sulforhodamine B assay relative to control; conditions: read-out: Activity; summary of the method: as §1
[31] = test system: OVCAR-4; assay: Growth inhibition of human OVCAR-4 cells assessed as cell growth at 1 uM incubated for 48 hrs by sulforhodamine B assay relative to control; conditions: read-out: Activity
[32] = test system: COLO 205; assay: Growth inhibition of human COLO 205 cells assessed as cell growth at 0.1 uM incubated for 48 hrs by sulforhodamine B assay relative to control; conditions: read-out: Activity; summary of the method: as §1
[33] = test system: CCRF-CEM; assay: Growth inhibition of human CCRF-CEM cells assessed as cell growth at 1 uM incubated for 48 hrs by sulforhodamine B assay relative to control; conditions: read-out: Activity; summary of the method: as §1
[34] = test system: ACHN; assay: Growth inhibition of human ACHN cells assessed as cell growth at 0.01 uM incubated for 48 hrs by sulforhodamine B assay relative to control; conditions: read-out: Activity
[35] = test system: CCRF-CEM; assay: Growth inhibition of human CCRF-CEM cells incubated for 48 hrs by sulforhodamine B assay; summary of the method: as §1
[36] = test system: SF-268; assay: Growth inhibition of human SF-268 cells assessed as cell growth at 1 uM incubated for 48 hrs by sulforhodamine B assay relative to control; conditions: read-out: Activity

Nc1c(C(=O)Nc2ccccc2)sc2nc3c(cc12)CN(Cc1ccccc1)CC3
growth at 1 µM [1]: 90%
growth at 100 µM [2]: 28%
growth at 0.1 µM [3]: 99%
GI50 [4]: 5.5 µM
TGI [4]: > 100 µM
CC50 [4]: > 100 µM
growth at 1 µM [5]: 87%
GI50 [6]: 3.15 µM
TGI [6]: 54.2 µM
CC50 [6]: > 100 µM
growth at 0.1 µM [7]: 95%
growth at 0.1 µM [8]: 90%
GI50 [9]: 55.8 µM
LC50 [9]: > 100 µM
TGI [9]: > 100 µM
GI50 [10]: 1.97 µM
TGI [10]: 23.1 µM
CC50 [10]: > 100 µM
growth at 1 µM [11]: 74%
growth at 0.01 µM [12]: 93%
growth at 100 µM [13]: 29%
growth at 0.01 µM [14]: 97%
growth at 100 µM [15]: 4%
growth at 100 µM [16]: 42%
growth at 0.01 µM [17]: 93%
growth at 0.1 µM [18]: 83%
growth at 100 µM [19]: -6%
growth at 0.1 µM [20]: 94%
growth at 0.1 µM [21]: 101%
growth at 0.1 µM [22]: 93%
growth at 0.1 µM [23]: 102%
growth at 0.01 µM [24]: 96%
growth at 100 µM [25]: 16%
growth at 0.01 µM [26]: 93%
growth at 0.1 µM [27]: 102%
growth at 0.1 µM [28]: 107%
growth at 0.1 µM [29]: 84%
growth at 0.1 µM [30]: 90%
growth at 1 µM [31]: 66%
growth at 0.1 µM [32]: 94%
growth at 1 µM [33]: 92%
growth at 0.01 µM [34]: 101%
GI50 [35]: 50.3 µM
LC50 [35]: > 100 µM
TGI [35]: > 100 µM
growth at 1 µM [36]: 85%

Cc1cccc(NC(=O)c2sc3nc4c(cc3c2N)C(=O)CCC4)c1
growth at 1 µM [1]: 46%
growth at 100 µM [2]: -15%
growth at 0.1 µM [3]: 44%
GI50 [4]: 0.0224 µM
TGI [4]: ≥ 100 µM
CC50 [4]: > 100 µM
growth at 1 µM [5]: 36%
GI50 [6]: 0.167 µM
TGI [6]: ≥ 100 µM
CC50 [6]: > 100 µM
growth at 0.1 µM [7]: 95%
growth at 0.1 µM [8]: 75%
GI50 [9]: 0.57 µM
LC50 [9]: > 100 µM
TGI [9]: > 100 µM
TGI [10]: ≥ 100 µM
CC50 [10]: > 100 µM
growth at 1 µM [11]: 50%
growth at 0.01 µM [12]: 89%
growth at 100 µM [13]: -3%
growth at 0.01 µM [14]: 87%
growth at 100 µM [15]: -74%
growth at 100 µM [16]: 21%
growth at 0.01 µM [17]: 82%
growth at 0.1 µM [18]: 75%
growth at 100 µM [19]: -48%
growth at 0.1 µM [20]: 76%
growth at 0.1 µM [21]: 69%
growth at 0.1 µM [22]: 84%
growth at 0.1 µM [23]: 91%
growth at 0.01 µM [24]: 97%
growth at 100 µM [25]: -30%
growth at 0.01 µM [26]: 87%
growth at 0.1 µM [27]: 83%
growth at 0.1 µM [28]: 89%
growth at 0.1 µM [29]: 69%
growth at 0.1 µM [30]: 80%
growth at 1 µM [31]: 44%
growth at 0.1 µM [32]: 78%
growth at 1 µM [33]: 31%
growth at 0.01 µM [34]: 90%
LC50 [35]: > 100 µM
TGI [35]: > 100 µM
growth at 1 µM [36]: 54%
